PfHsp90 yeast 2: reduces growth (ATP signal) of yeast expressing P. falciparum Hsp90; S. cerevisiae expressing PfHsp90, BacTiter-Glo ATP, 48 h; yeast lacking PDR1 and PDR3 efflux regulators; inhibition, % at 9.4 µM; hit rate 0.32% among 310,000;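 active = every replicate shows inhibition above about 80%, whatever the replicate mean, limit read from the data; inconclusive = mean inhibition reaches the set limit but some replicate falls short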;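 note: 0% = DMSO neutral controls and 100% = 20 µM radicicol positive controls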
MLL AF4-AF9 inh: MLL-AF4/AF9 protein interaction inhibition; P42568; AlphaScreen, biotin-AF4 peptide binding to FLAG-AF9; inhibition, % at 10 µM; hit rate 0.47% among 350,000; AID 651704;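 active = every replicate reaching a set inhibition limit, whatever the replicate mean, cut at about 25% in these data; inconclusive = mean inhibition reaches that limit but some replicates miss it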;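 note: 0% = plate neutral control median and 100% = total signal loss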
Target sequence (P42568 whole entry, looked up): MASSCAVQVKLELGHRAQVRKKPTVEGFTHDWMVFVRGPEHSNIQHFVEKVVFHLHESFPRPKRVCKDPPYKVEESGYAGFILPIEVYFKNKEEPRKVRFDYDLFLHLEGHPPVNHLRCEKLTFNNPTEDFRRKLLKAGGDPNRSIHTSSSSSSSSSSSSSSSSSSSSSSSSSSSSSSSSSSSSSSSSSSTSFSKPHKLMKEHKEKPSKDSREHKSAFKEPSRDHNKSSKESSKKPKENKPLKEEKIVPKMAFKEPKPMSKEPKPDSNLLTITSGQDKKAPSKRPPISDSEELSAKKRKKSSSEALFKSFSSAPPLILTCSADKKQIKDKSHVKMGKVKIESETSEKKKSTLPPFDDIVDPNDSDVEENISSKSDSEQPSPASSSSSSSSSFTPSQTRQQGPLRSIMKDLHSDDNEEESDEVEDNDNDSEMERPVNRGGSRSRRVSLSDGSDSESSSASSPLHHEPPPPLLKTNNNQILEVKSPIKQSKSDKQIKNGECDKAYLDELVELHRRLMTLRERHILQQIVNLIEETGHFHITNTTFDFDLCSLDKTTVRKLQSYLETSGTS
S100A4 inh HTS: inhibitors of human S100A4 binding to myosin IIA peptide; P26447; S100A4/TAMRA-MyoIIA peptide fluorescence polarization; inhibition, % at 10.7 µM; hit rate 0.14% among 360,000; AID 652163;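 active = mean inhibition of at least 70% across replicates, with every replicate also reaching that level; inconclusive = mean inhibition reaches 70% but some replicates fall short; inactive = mean inhibition below 70%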
Target sequence (P26447 whole entry, looked up): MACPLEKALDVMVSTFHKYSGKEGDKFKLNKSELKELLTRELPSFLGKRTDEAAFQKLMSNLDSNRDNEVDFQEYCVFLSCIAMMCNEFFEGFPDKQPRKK
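Assay system: human S100A4 monomer with TAMRA-labelled myosin IIA peptide / Buffer or medium: Calcium-containing HEPES buffer, pH 7.2 / Reagent: TAMRA-labelled myosin IIA heavy-chain peptide probe, 5 nM / Compound: one dose per compound / Timing: polarization read 5 min after assay mix addition, stable 5–60 min / Benchmarks: neutral control DMSO, positive control TFP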
DENV2 CPE rescue: protects cells from dengue virus 2 cytopathic effect. CPE inhibition, % at 9.99 µM. AID 651640. DENV2-infected cells, cytopathic effect rescue, plate reader. hit rate 1.7% among 350,000; in the data active = CPE inhibition above about 20%, passing the limit was not always enough; inconclusive = no clear call, values can overlap the other calls; tested in BHK-21 cells;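 note: 0% = median of neutral control wells and 100% = median of positive control wells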
Cneo AK release: causes C. neoformans cell lysis; adenylate kinase release luminescence, 4 h; normalised: neutral wells 0, clomiphene wells 100; lysis activity, % at 15 µM; hit rate 0.2% among 360,000; AID 651654;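 active = mean lysis activity across replicates of at least 80%, whatever share of replicates individually reach that level; inactive = mean lysis activity below 80%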
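Material: C. neoformans cells; Schedule: 4 h static compound exposure, 37 °C, read 1 h post-reagent; Measured by: adenylate kinase release luminescence; Read-out: signal increase indicating cell lysis; Controls: Clomiphene as positive lysis control.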
Ecoli rRNA inh: inhibitors of bacterial rRNA selective over humanized ribosomes. GFP signal change (wild-type ribosome), % (test concentration not listed). hit rate 1.6% among 350,000. AID 720706. E. coli WT GFP vs humanized-ribosome RFP mutants, fluorescence, 24 h; hits give low values; DMSO median 0, no signal -100;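 active = significant combined selectivity score with lowered wild-type GFP, culture density cut under 30%, mutant RFP and density less affected; inactive = any of these conditions unmet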
* hit, by the source's call; ? = inconclusive; nt = no result given. An excerpt weighted towards active compounds, which were near 3.2% of everything screened.

SMILES | PfHsp90 yeast 2 | MLL AF4-AF9 inh | S100A4 inh HTS | DENV2 CPE rescue | Cneo AK release | Ecoli rRNA inh
O=C(CN1CCOCC1)N1CC[C@@H]2[C@H](CO)Nc3ccc(-c4ccccc4)cc3[C@@H]21 | nt | 3.6 | -18.2 | 17.7 | 5.5 | 3.6
N#C/C(=C/c1ccc(N2CCCCCC2)o1)c1ccc(Cl)cc1 | 104.2* | nt | nt | nt | -1.1 | nt
Nc1[nH]c(C(=O)c2ccc(Br)cc2)c(-c2ccc(Br)cc2)c1C(=O)NCc1ccc(-c2ccccc2)cc1 | nt | -0.3 | -3.0 | 1.8 | nt | -1.0
O=C(C[C@H]1CC[C@H]2[C@@H](COC[C@H](O)CN2C(=O)Cc2ccccc2)O1)NC1CCC1 | nt | -0.2 | -19.0 | 37.7* | 0.7 | 3.3
CN(C)CCn1c(COc2ccccc2)nc2ccccc21 | 7.7 | nt | 15.5 | 19.5 | nt | 7.9
COc1cccc(NC(=O)CN(C)C(=O)Cc2ccc3c(c2)CCC3)c1 | 5.3 | -0.1 | -3.5 | -3.3 | 0.6 | 1.7
CSc1nsc(SCc2ccc(F)cc2)n1 | -2.4 | nt | nt | nt | -0.6 | nt
CCOC(=O)c1ccc(N2C(=O)C=CC2=O)cc1 | 130.2* | nt | nt | nt | 0.8 | nt
C[C@@H]1CN([C@@H](C)CO)C(=O)c2cc(-c3cccnc3)cnc2O[C@@H]1CN(C)C(=O)c1ccccc1F | nt | -8.2 | 1.2 | 45.9* | -4.3 | 5.5
O=C(NCc1ccccc1)C1CCCN(c2ncnc3c2nc2n3CCCCC2)C1 (stereo not drawn) | -16.6 | 0.1 | 10.3 | 0.1 | -11.2 | -6.2
CCN(C[C@@H]1N[C@@H](CO)[C@@H]1c1ccccc1)C(=O)c1ccncc1 | nt | -1.4 | 3.2 | 22.0* | 0.6 | -0.2
CN1CCN(C2=C(NS(=O)(=O)c3cccs3)C(=O)c3ccccc3C2=O)CC1 | 9.5 | 10.0 | 21.7 | -1.9 | 0.7 | -1.8
O=C(Nc1ccccc1)Nc1nc(-c2ccc(Cl)cc2)cs1 | 14.9 | -4.1 | -2.8 | nt | 5.4 | -18.4*
N#C[C@@H]1[C@H](c2ccccc2)[C@H](CO)N1C(=O)Cc1ccccc1 | nt | -1.4 | -17.9 | 74.5* | 0.7 | 0.8
COc1ccc(S(=O)(=O)/N=C2/C=CC(=O)C(C)=C2C)cc1 | -27.2 | nt | nt | nt | -0.5 | nt
COc1ccc(S(=O)(=O)N(C)C[C@H]2Oc3c(NC(=O)c4nc5ccccc5s4)cccc3C(=O)N([C@H](C)CO)C[C@H]2C)cc1 | nt | -0.5 | 7.8 | 1.2 | -1.7 | 4.2
CN1CCN(C(=O)C[C@H]2C[C@@H]3c4cc(NC(=O)C5CCC5)ccc4O[C@@H]3[C@H](CO)O2)CC1 | nt | -4.7 | -5.5 | 0.3 | 12.2 | 6.5
C[C@H](CO)N1C[C@H](C)[C@@H](CN(C)C(=O)c2ccccc2)OCCCC[C@H](C)Oc2ccc(NC(=O)CCCN(C)C)cc2C1=O | nt | nt | nt | nt | nt | 2.9
Cc1noc(C)c1NC(=O)N(C)C[C@H]1Oc2c(NS(=O)(=O)c3cn(C)cn3)cccc2C(=O)N([C@@H](C)CO)C[C@@H]1C | nt | -0.7 | -0.1 | 3.7 | -0.4 | 3.5
COc1cccc(-c2ccc3n(c2=O)C[C@@H]2[C@@H](CO)[C@H](C(=O)N(C)C)N(CC4CC4)[C@H]32)c1 | nt | 1.1 | -8.6 | 9.6 | 0.5 | 2.1
Cc1nn(-c2ccccc2)c2c1C1(C(=O)N3c4c(cccc41)C(C)CC3(C)C)C(C#N)=C(N)O2 (stereo not drawn) | -15.7 | 12.3 | -0.9 | -3.7 | -1.9 | -45.7*
COC(OC)c1ccc(C#N)c(SCc2ccc(C)cc2)n1 | 39.0 | -17.1 | 5.7 | 0.3 | nt | -29.4*
CC(C)NC(=O)Nc1ccc2c(c1)C(=O)N([C@@H](C)CO)C[C@@H](C)[C@@H](CN(C)C(=O)NC(C)C)OCCCC[C@@H](C)O2 | nt | -10.6 | 9.0 | -1.8 | 113.5* | -2.3
CCN(c1ccccc1)S(=O)(=O)c1ccc(C(=O)N2CCN(c3ccccc3F)CC2)cc1 | nt | -2.2 | -20.0 | 52.7* | 0.5 | -0.6
C[C@H](CO)N1C[C@H](C)[C@@H](CN(C)C(=O)Nc2ccc(F)cc2)OCCCC[C@H](C)Oc2ccc(NC(=O)Nc3ccc4c(c3)OCO4)cc2C1=O | nt | 48.7* | -35.1 | 9.5 | -2.0 | 1.1
SMILES | PfHsp90 yeast 2 | MLL AF4-AF9 inh | S100A4 inh HTS | DENV2 CPE rescue | Cneo AK release | Ecoli rRNA inh
CCC/C(=C1/c2ccccc2C(=O)N1c1ccccc1)c1c(C)noc1C | nt | 4.1 | -2.3 | -3.5 | nt | -25.1*
Cc1noc(C)c1S(=O)(=O)Nc1ccc2c(c1)CC(=O)N([C@@H](C)CO)C[C@@H](C)[C@@H](CN(C)S(=O)(=O)c1cccs1)O2 | nt | 0.3 | 5.8 | -8.3 | 105.8* | 2.0
O=C(NNC1=C(C(=O)C(F)(F)F)CCC1)c1ccc(Br)cc1 | 130.2* | 0.1 | -9.2 | 8.8 | -3.8 | -15.9
Cc1nn(-c2ccc(C(=O)O)cc2)c2c1C(=O)CC(C)(C)C2 | 10.6 | 2.0 | -4.6 | -2.0 | nt | 9.4
COc1ccc(S(=O)(=O)N[C@@H]2CC[C@@H](CCn3cc(-c4ccccc4F)nn3)O[C@@H]2CO)cc1 | nt | -1.0 | 4.9 | -8.8 | -1.6 | -0.9
COc1cc(/C=C2\SC(=S)N(Nc3ncc(C(F)(F)F)cc3Cl)C2=O)ccc1O | 106.2* | nt | nt | nt | -2.0 | nt
COc1ccc2c3c(n(C)c2c1)[C@@H](CO)N(C(=O)NC(C)C)CC31CN(CC2CCCC2)C1 | nt | 20.0 | nt | 8.4 | nt | -3.7
O=C(CSc1nccn(-c2ccc(F)c(Cl)c2)c1=O)NC1CCCC1 | 9.3 | -2.9 | 10.8 | 21.7* | nt | 8.4
Cc1nc2ccc(C(=O)N3c4ccccc4N=C(c4ccc(C(F)(F)F)cc4)C3C(=O)NC(C)(C)C)cc2[nH]1 (stereo not drawn) | nt | -0.8 | 0.1 | 36.9* | nt | -0.4
N#C/C(=C/c1ccccc1[N+](=O)[O-])c1nc(C2CC2)cs1 | -25.8 | 25.8* | 6.5 | -0.4 | nt | -31.4
COc1cc(/C=N/Nc2ncnc3sc4c(c23)CCC4)ccc1O | 1.4 | -0.1 | 2.5 | 0.8 | 0.3 | -20.0*
CCCn1c(=S)[nH]c2cc(C(=O)N(CCO)Cc3ccccc3)ccc2c1=O | -3.8 | -0.1 | -2.1 | 8.5 | -2.8 | -29.6*
CN(C)C(=O)[C@@H]1[C@@H](CO)[C@@H]2Cn3c(cccc3=O)[C@@H]2N1C(=O)NC1CCCC1 | nt | nt | -46.6 | -5.5 | nt | 3.5
O=S(=O)(c1ccccc1F)N1CCCCN2[C@H](CO)[C@H](c3ccc(-c4ccncc4)cc3)[C@H]2C1 | nt | 2.8 | 13.8 | 3.1 | -1.0 | 2.1

Assay outcomes: PubChem BioAssay, Broad Institute
